Laboratory results reported in publication PMC9323481 (Diabetes, Obesity & Metabolism, 2022).

Columns and labels:
Assay type in all cases: in vivo, human
[1] = tested on: patients with type 2 diabetes and CKD; test: Supine blood pressure and heart rate
Outline: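 Vital signs, blood pressure and 24-h pulse rate were safety endpoints, taken as change from baseline. Randomized double-blind design: once-daily morning s.c. test compound titrated 50 μg (4 days), 100 μg (7 days), 200 μg (7 days), 300 μg (14 days), or placebo for 32 days. ANCOVA with baseline as covariate, as-treated population.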

[2] = tested on: patients with type 2 diabetes and CKD; test: UACR and eGFR
Outline: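 Exploratory endpoints: change from baseline in mean urinary albumin-to-creatinine ratio (UACR) and eGFR. Dosing was randomized, double-blind, once-daily s.c., titrated 50-300 μg over 32 days, against placebo. Change in UACR was analysed by t-test with unequal variance. Continuous endpoints were analysed by ANCOVA with baseline as covariate, intent-to-treat population.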

[3] = tested on: patients with type 2 diabetes and CKD on insulin ≥20 units per day; test: Total daily insulin dose; conditions: participants on insulin ≥20 units per day; range –194, 20; placebo 0.0, p = .073
Outline: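 Exploratory endpoint: change in total daily insulin dose from baseline to end of dosing, in participants on ≥20 units/day. Randomization was stratified by insulin dose (≥20 vs <20 units/day). Dosing was once-daily s.c., titrated 50-300 μg over 32 days, against placebo. Analysed by two-sample t-test with unequal variance and Satterthwaite approximation.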

[4] = tested on: patients with type 2 diabetes and CKD; test: Treatment-emergent adverse events
Outline: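 Incidence of adverse events and serious adverse events during 32 days of once-daily s.c. dosing (titrated 50→100→200→300 μg) or placebo. Clinically significant hypoglycaemia was defined as capillary or venous plasma glucose <54 mg/dl (3.0 mmol/L). Safety analyses used the as-treated population with descriptive statistics.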

[5] = tested on: patients with type 2 diabetes and CKD; test: Immunogenicity; conditions: serum anti-drug antibody
Outline: (§1)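 Secondary endpoints of a 32-day trial: once-daily morning s.c. dosing titrated through 50 μg for 4 days, 100 μg for 7 days, 200 μg for 7 days and 300 μg for 14 days. Pharmacokinetic parameters and anti-drug antibody titre were summarized with descriptive statistics only.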

[6] = tested on: patients with type 2 diabetes and CKD; test: Fasting plasma glucose and HbA1c; conditions: s.c. once daily, 50-300 μg; for Change in LS mean fasting plasma glucose from baseline to day 32: 32 days
[7] = tested on: patients with type 2 diabetes and CKD; test: Bodyweight; conditions: p < .001
Outline: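 Randomized 1:1, double-blind; test compound or placebo given s.c. once daily each morning. Test compound dose titration: 50 μg for 4 days, 100 μg for 7 days, 200 μg for 7 days, then 300 μg for 14 days. Percentage and absolute change in bodyweight from baseline, intent-to-treat population. ANCOVA with treatment as fixed factor and baseline as covariate.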

[8] = tested on: patients with type 2 diabetes and CKD; test: Continuous glucose monitoring
Outline: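 Double-blind, placebo-controlled, once-daily s.c. dosing titrated 50→100→200→300 μg over 32 days. Continuous glucose monitoring gave the percentage of time with interstitial glucose in the target range of 70-180 mg/dl (3.9-10 mmol/L) over a 7-day period, at baseline and in the final week of treatment. Change analysed by Wilcoxon rank-sum test, intent-to-treat population.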

[9] = Pharmacokinetics; conditions: repeat daily s.c. administration 50-300 μg; plasma
Outline: as §1

[10] = tested on: patients with type 2 diabetes and CKD; test: Clinical chemistry and eGFR percent change; conditions: baseline to day 32

Substance: cotadutide
- Increase in LS mean heart rate from baseline to day 32 ([1]; placebo 3.14, p < .001): 14.13 beats per minute
- Increase in LS mean supine diastolic blood pressure from baseline to day 32 ([1]; placebo 3.40, p = .421): 0.57 mmHg
- Increase in LS mean supine systolic blood pressure from baseline to day 32 ([1]; placebo 8.69, p = .144): 1.44 mmHg
- LS mean change in eGFR ([2]; 90% CI –1.29, 3.62, placebo –1.10, p = .268): 1.17 ml/min/1.73 m^2
- Change in LS mean UACR from baseline to day 33 ([2]; all participants, placebo 5.43%, not significant): –7.65%
- Median absolute change in total daily insulin dose from baseline to day 32 [3]: –16.0 units per day
- Mild/moderate adverse events, participants ([4]; abstract, placebo 35.0%): 71.4%
- Treatment-emergent adverse event: Any ([4]; n = 21, as-treated, placebo 13 (65.0)): 20 (95.2) n (%)
- Treatment-emergent adverse event: Hypoglycaemia ([4]; n = 21, clinically significant, capillary or venous plasma glucose <54 mg/dl (3.0 mmol/L), placebo 1 (5.0)): 3 (14.3) n (%)
- Treatment-emergent adverse event: Decreased appetite ([4]; n = 21, placebo 0): 3 (14.3) n (%)
- Treatment-emergent adverse event: Diarrhoea ([4]; n = 21, placebo 0): 5 (23.8) n (%)
- Treatment-emergent adverse event: Flatulence ([4]; n = 21, placebo 0): 2 (9.5) n (%)
- Treatment-emergent adverse event: Leading to death (no. patients) ([4]; n = 21, placebo 0): 1 (4.8) n (%)
- Treatment-emergent adverse event: Serious related to cotadutide ([4]; n = 21, placebo 0): 1 (4.8) n (%)
- Treatment-emergent adverse event: Dizziness ([4]; n = 21, placebo 1 (5.0)): 2 (9.5) n (%)
- Treatment-emergent adverse event: Dyspepsia ([4]; n = 21, placebo 1 (5.0)): 5 (23.8) n (%)
- Treatment-emergent adverse event: Leading to study discontinuation (no. patients) ([4]; n = 21, placebo 1 (5.0)): 2 (9.5) n (%)
- Treatment-emergent adverse event: Vomiting ([4]; n = 21, placebo 1 (5.0)): 6 (28.6) n (%)
- Treatment-emergent adverse event: Headache ([4]; n = 21, placebo 2 (10.0)): 2 (9.5) n (%)
- Treatment-emergent adverse event: Nasopharyngitis ([4]; n = 21, placebo 2 (10.0)): 3 (14.3) n (%)
- Treatment-emergent adverse event: Serious (no. patients) ([4]; n = 21, placebo 2 (10.0)): 2 (9.5) n (%)
- Treatment-emergent adverse event: Nausea ([4]; n = 21, placebo 4 (20.0)): 9 (42.9) n (%)
- Treatment-emergent adverse event: Any related to cotadutide ([4]; n = 21, placebo 7 (35.0)): 15 (71.4) n (%)
- AEs of severe hypoglycaemia ([4]; whole study): no recorded AEs
- Treatment-boosted ADA response [5]: No participants
- Change in LS mean fasting plasma glucose from baseline to day 32 ([6]; placebo 0.03): 1.09 mmol/L
- Change in LS mean fasting plasma glucose from baseline to day 32 ([6]; placebo +0.60, p = .089): –19.55 mg/dl
- Change in LS mean HbA1c from baseline to day 32 ([6]; placebo +0.01%, p < .001): –0.65%
- LS mean change in absolute bodyweight from baseline to day 33 ([7]; 90% CI –4.2, –2.62, placebo –0.13 kg): –3.41 kg
- LS mean percentage change in bodyweight from baseline to day 33 ([7]; 90% CI –4.55, –2.83, placebo –0.21%): –3.69%
- Mean percentage of time within target range over a 7-day period ([8]; 100 μg dose period, placebo 48.57%): 75.82%
- Mean percentage of time within target range over a 7-day period ([8]; 200 μg dose period, placebo 54.99%): 78.69%
- Mean percentage of time within target range over a 7-day period ([8]; 300 μg dose period, placebo 40.66%): 78.18%
- Time in clinically significant hypoglycaemia (glucose <54 mg/dl or <3.0 mmol/L) ([8]; CGM, entire dosing period, placebo 0.66%, p = .010): 2.01%
- Time in hypoglycaemia (glucose <70 mg/dl or <3.9 mmol/L) ([8]; CGM, entire dosing period, placebo 2.73%, p = .061): 6.07%
- Time in hyperglycaemia (glucose >180 mg/dl or 10 mmol/L) ([8]; CGM, entire dosing period, placebo 37.39%, p = .001): 10.50%
- Exposure at Ctrough with dose [9]: linear increased exposure
- Trends or shifts from baseline in serum chemistry [10]: no clinically meaningful trends or shifts
